In ChEMBL document CHEMBL3351316, “Scaffold hopping approach on the route to selective tankyrase inhibitors” (Eur J Med Chem, 2014):
The source made the active and inactive calls. No cut-off for these calls is given here.

Experiments:
[1] = molecular target: T1, Poly [ADP-ribose] polymerase tankyrase-2 (Homo sapiens, UniProt Q9H2K2); assay: Inhibition of GST-tagged human recombinant TNKS2 incubated for 1 hr using NAD+, biotinylated NAD+ and activated DNA by luminescence based assay
T1 sequence (Q9H2K2 whole entry): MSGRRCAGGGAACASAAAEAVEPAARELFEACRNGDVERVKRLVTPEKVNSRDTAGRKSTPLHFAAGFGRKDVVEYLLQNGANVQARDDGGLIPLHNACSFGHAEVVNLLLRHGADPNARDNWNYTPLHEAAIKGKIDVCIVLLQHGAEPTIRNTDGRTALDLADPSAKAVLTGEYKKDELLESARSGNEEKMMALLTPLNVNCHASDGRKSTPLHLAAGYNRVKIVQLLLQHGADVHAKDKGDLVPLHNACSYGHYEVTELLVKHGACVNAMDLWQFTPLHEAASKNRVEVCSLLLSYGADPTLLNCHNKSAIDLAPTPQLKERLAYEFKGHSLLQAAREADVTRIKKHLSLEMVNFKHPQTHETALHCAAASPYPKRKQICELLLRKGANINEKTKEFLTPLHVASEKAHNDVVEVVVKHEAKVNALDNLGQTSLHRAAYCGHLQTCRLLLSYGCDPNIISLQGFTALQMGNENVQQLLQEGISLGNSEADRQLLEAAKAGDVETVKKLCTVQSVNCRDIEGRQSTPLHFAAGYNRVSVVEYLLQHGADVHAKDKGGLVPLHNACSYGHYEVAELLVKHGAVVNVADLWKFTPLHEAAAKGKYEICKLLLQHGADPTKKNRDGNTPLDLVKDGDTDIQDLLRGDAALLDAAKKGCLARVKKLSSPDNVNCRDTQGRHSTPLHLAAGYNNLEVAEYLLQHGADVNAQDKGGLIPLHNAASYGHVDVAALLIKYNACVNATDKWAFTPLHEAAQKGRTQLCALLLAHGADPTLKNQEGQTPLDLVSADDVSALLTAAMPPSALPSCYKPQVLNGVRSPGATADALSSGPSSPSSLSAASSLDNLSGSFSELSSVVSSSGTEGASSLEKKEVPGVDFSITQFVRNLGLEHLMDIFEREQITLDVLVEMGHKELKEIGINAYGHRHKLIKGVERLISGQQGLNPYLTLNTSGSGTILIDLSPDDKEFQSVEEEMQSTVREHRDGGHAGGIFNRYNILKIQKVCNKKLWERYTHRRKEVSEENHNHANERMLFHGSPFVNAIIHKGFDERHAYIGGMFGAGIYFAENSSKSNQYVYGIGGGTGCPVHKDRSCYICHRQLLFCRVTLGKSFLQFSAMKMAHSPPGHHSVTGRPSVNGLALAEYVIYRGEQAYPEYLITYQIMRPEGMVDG

[2] = molecular target: Poly [ADP-ribose] polymerase 2 (Homo sapiens) (UniProt Q9UGN5); assay: Inhibition of human recombinant PARP2 incubated for 1 hr using histone substrate at 10 uM by luminescence based assay
Sequence of Poly [ADP-ribose] polymerase 2 (Homo sapiens) (Q9UGN5 whole entry): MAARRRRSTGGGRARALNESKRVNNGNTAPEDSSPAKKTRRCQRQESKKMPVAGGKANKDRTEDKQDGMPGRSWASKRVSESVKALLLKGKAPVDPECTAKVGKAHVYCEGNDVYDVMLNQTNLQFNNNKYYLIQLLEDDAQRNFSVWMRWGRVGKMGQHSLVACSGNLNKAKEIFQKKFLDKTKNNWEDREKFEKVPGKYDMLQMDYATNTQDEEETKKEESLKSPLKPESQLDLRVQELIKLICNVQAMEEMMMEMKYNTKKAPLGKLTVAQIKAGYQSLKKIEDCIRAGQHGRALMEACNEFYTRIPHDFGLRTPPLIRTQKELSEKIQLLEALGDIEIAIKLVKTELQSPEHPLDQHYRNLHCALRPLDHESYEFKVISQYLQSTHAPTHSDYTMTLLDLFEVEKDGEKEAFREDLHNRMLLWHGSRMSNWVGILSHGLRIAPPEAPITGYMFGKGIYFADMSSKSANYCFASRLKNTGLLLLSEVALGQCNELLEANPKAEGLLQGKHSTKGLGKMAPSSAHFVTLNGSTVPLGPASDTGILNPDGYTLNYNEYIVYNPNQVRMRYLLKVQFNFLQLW
How it was run: (§1)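 Recombinant PARP enzyme reactions were run in duplicate for 1 h at rt on histone-coated plates in Tris·HCl pH 8.0 buffer with NAD+, biotinylated NAD+ and activated DNA. Detection used streptavidin-HRP for 30 min at rt, then a chemiluminescent developer. % inhibition = 100 − % activity, scaled between the no-compound (100%) and no-enzyme (0%) signals.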

[3] = test system: DLD-1; assay: Growth inhibition of human DLD1 cells at 1 uM to 10 uM; type: functional, cell-based
How it was run: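 DLD-1 colorectal cancer cells seeded at 5 × 10^3 in a colony growth assay. Cells were dosed daily with 1, 5 or 10 μM compound in DMSO, with DMSO alone as the negative control. After 10 days cells were fixed in 10% methanol/acetic acid, stained with 1% crystal violet and quantified by image analysis. Mean ± SEM of at least three independent experiments.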

[4] = test system: RKO; assay: Growth inhibition of Wnt-negative human RKO cells at 1 uM to 10 uM; type: functional, cell-based
[5] = test system: RKO; assay: Growth inhibition of Wnt-negative human RKO cells at >10 uM; type: functional, cell-based
[6] = molecular target: Protein mono-ADP-ribosyltransferase PARP6 (Homo sapiens) (UniProt Q2NL67); assay: Inhibition of human recombinant PARP6 at 10 uM incubated for 1 hr using NAD+, biotinylated NAD+ and activated DNA by luminescence based assay; how it was run: as §1
Sequence of Protein mono-ADP-ribosyltransferase PARP6 (Homo sapiens) (Q2NL67 whole entry): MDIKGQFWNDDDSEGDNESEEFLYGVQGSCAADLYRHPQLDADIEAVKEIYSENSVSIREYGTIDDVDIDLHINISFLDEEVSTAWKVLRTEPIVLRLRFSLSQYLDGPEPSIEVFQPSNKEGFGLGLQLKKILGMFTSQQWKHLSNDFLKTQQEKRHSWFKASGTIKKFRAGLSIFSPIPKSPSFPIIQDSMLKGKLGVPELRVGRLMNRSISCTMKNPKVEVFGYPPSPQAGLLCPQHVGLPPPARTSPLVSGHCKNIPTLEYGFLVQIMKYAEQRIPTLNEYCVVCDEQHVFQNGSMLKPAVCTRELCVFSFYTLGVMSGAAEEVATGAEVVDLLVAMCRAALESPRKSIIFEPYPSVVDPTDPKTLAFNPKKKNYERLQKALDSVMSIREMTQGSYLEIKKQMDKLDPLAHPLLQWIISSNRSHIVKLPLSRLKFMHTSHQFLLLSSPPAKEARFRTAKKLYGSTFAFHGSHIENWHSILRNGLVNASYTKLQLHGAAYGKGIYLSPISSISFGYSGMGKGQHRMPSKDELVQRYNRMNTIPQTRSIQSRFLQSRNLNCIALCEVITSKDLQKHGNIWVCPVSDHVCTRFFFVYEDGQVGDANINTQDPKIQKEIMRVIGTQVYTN

CC(C)(C)c1ccc(-c2nc3c(sc4ccccc43)c(=O)[nH]2)cc1
IC50 [1]: 28.6 nM | inhibition [2]: 0% | growth inhibition (GI) [3]: Active | growth inhibition (GI) [4]: inactive | growth inhibition (GI) [5]: Active | inhibition [6]: 6%
